# Experimental data from ChEMBL document CHEMBL4406880, “Design, synthesis, and bioactivity of dihydropyrimidine derivatives as kinesin spindle protein inhibitors” (Bioorg Med Chem, 2019).
# Key:
# [1] = tested on: MDA-MB-435; assay: Induction of apoptosis in human MDA-MB-435 cells assessed as active caspase 9 level incubated for 2 hrs by ELISA (reference value: 1); type: functional
# Procedure, shortened: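 Caspase-9 was measured by human ELISA on cell lysates, with samples in duplicate. Samples were incubated with detection antibody for 2 h at room temperature. This was followed by 1 h with anti-rabbit IgG-HRP and 10 min with TMB substrate. After a stop solution, absorbance was read at 450 nm.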
# [2] = tested on: 786-0; assay: Growth inhibition of human 786-0 cells assessed as growth percentage at 10 uM incubated for 48 hrs by sulforhodamine B assay relative to control; type: functional; conditions: 786-0, 48 h, read-out: Activity
# Procedure, shortened: (§1)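 NCI-60 one-dose screen: cells in RPMI 1640 with 5% FBS and 2 mM L-glutamine, plated at 5,000–40,000 cells/well and preincubated 24 h at 37 °C, 5% CO2. Compound is added from a DMSO stock to a final 10 µM and incubated 48 h. Cells are TCA-fixed and stained with sulforhodamine B, read at 515 nm. Output is % growth versus untreated control, with a time-zero plate.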
# [3] = tested on: HEK293; assay: Growth inhibition of human HEK293 cells assessed as cell viability incubated for 48 hrs by MTT assay; type: cell-based; parameters: unit not given here
# Procedure, shortened: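 HEK 293 normal-cell growth inhibition; measured in triplicate, IC50 reported as mean ± SD.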
# [4] = Growth inhibition of human HEK293 cells assessed as cell viability at 100 ug incubated for 48 hrs by MTT assay relative to control; type: cell-based; conditions: read-out: Activity
# [5] = Growth inhibition of human HEK293 cells assessed as cell viability at 6.25 ug incubated for 48 hrs by MTT assay relative to control; type: cell-based; conditions: read-out: Activity
# [6] = tested on: OVCAR-4; assay: Growth inhibition of human OVCAR4 cells assessed as growth percentage at 10 uM incubated for 48 hrs by sulforhodamine B assay relative to control; type: functional; conditions: OVCAR-4, 48 h, read-out: Activity
# Procedure, shortened: (§2)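 NCI-60 one-dose screen. Cells in RPMI 1640 with 5% FBS and 2 mM L-glutamine, seeded at 5,000–40,000 cells/well according to doubling time, and preincubated overnight at 37 °C, 5% CO2. A time-zero plate was TCA-fixed at drug addition. Compound from DMSO stock, final 10 µM, 48 h; DMSO vehicle controls. Fixation with TCA, 10% final (16% for suspension cells). SRB stain, Tris solubilization, A515. Result given as % growth versus untreated cells.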
# [7] = tested on: OVCAR-3; assay: Growth inhibition of human OVCAR3 cells assessed as growth percentage at 10 uM incubated for 48 hrs by sulforhodamine B assay relative to control; type: functional; conditions: OVCAR-3, 48 h, read-out: Activity; procedure, shortened: as §2
# [8] = Growth inhibition of human HEK293 cells assessed as cell viability at 25 ug incubated for 48 hrs by MTT assay relative to control; type: cell-based; conditions: read-out: Activity
# [9] = tested on: NCI-H522; assay: Growth inhibition of human NCI-H522 cells assessed as growth percentage at 10 uM incubated for 48 hrs by sulforhodamine B assay relative to control; type: functional; conditions: NCI-H522, 48 h, read-out: Activity; procedure, shortened: as §2
# [10] = tested on: MDA-MB-468; assay: Growth inhibition of human MDA-MB-468 cells assessed as growth percentage at 10 uM incubated for 48 hrs by sulforhodamine B assay relative to control; type: functional; conditions: MDA-MB-468, 48 h, read-out: Activity; procedure, shortened: as §2
# [11] = tested on: SF-295; assay: Growth inhibition of human SF295 cells assessed as growth percentage at 10 uM incubated for 48 hrs by sulforhodamine B assay relative to control; type: functional; conditions: SF-295, 48 h, read-out: Activity
# Procedure, shortened: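 NCI-60 single-dose screen. Cells were grown in RPMI 1640 with 5% FBS and 2 mM L-glutamine and plated at 5,000–40,000 cells/well. After an overnight preincubation at 37 °C in 5% CO2, compound was added at a final 10 µM from a DMSO stock, with DMSO/PBS controls. After 48 h, cells were TCA-fixed and stained with 0.4% SRB, and absorbance was read at 515 nm. Growth is given as a percentage of untreated control.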
# [12] = tested on: HT-29; assay: Growth inhibition of human HT-29 cells assessed as growth percentage at 10 uM incubated for 48 hrs by sulforhodamine B assay relative to control; type: functional; conditions: HT-29, 48 h, read-out: Activity; procedure, shortened: as §2
# [13] = Growth inhibition of human HEK293 cells assessed as cell viability at 1.56 ug incubated for 48 hrs by MTT assay relative to control; type: cell-based; conditions: read-out: Activity
# [14] = Inhibition of kinesin (unknown origin) assessed as reduction in ATPase activity using microtubule as substrate measured for 5 to mins; parameters: species or system Homo sapiens
# [15] = Growth inhibition of human HEK293 cells assessed as cell viability at 0.39 ug incubated for 48 hrs by MTT assay relative to control; type: cell-based; conditions: read-out: Activity
# [16] = tested on: NCI-H322M; assay: Growth inhibition of human NCI-H322M cells assessed as growth percentage at 10 uM incubated for 48 hrs by sulforhodamine B assay relative to control; type: functional; conditions: read-out: Activity; procedure, shortened: as §2
# [17] = tested on: MDA-MB-435; assay: Induction of apoptosis in human MDA-MB-435 cells assessed as active caspase 3 level incubated for 2 hrs by ELISA (reference value: 1); type: functional
# Procedure, shortened: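 Active caspase-3 was measured by human sandwich ELISA. Samples were incubated on the plate for 2 h at room temperature. This was followed by 1 h with detection antibody, 30 min with anti-rabbit IgG-HRP, and 30 min with chromogen, with all steps at room temperature. Absorbance was read at 450 nm, and levels were read from a standard curve.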
# [18] = tested on: HCT-116; assay: Growth inhibition of human HCT116 cells assessed as growth percentage at 10 uM incubated for 48 hrs by sulforhodamine B assay relative to control; type: functional; conditions: HCT-116, 48 h, read-out: Activity; procedure, shortened: as §1
# [19] = tested on: HCT-15; assay: Growth inhibition of human HCT15 cells assessed as cell viability at 100 uM incubated for 48 hrs by sulforhodamine B assay; type: functional; conditions: HCT-15, 48 h, read-out: Activity
# [20] = tested on: KM12; assay: Growth inhibition of human KM12 cells assessed as cell viability at 0.001 uM incubated for 48 hrs by sulforhodamine B assay relative to control; type: functional; conditions: KM12, 48 h, read-out: Activity
# [21] = tested on: UACC-257; assay: Growth inhibition of human UACC257 cells incubated for 48 hrs by sulforhodamine B assay; type: functional; conditions: UACC-257, 48 h
# Procedure, shortened: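 NCI-60 five-dose SRB assay. Cells were exposed for 48 h to tenfold dilutions of 0.01, 0.1, 1, 10 and 100 µM, in RPMI 1640 with 5% FBS. Plates fixed with TCA at the time of drug addition served as the time-zero reference. GI50 is the concentration giving a 50% reduction in net growth. TGI is total growth inhibition. LC50 is a net 50% loss of the initial cells.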
Structure (SMILES),fold change (FC) [1],growth at 10 µM [2] [%],IC50 [3],"viability at 48 h, 100 ug [4] [%]","viability at 48 h, 6.25 ug [5] [%]",growth at 10 µM [6] [%],"viability at 48 h, 25 ug [8] [%]",growth at 10 µM [9] [%],growth at 10 µM [11] [%],growth at 10 µM [12] [%],"viability at 48 h, 1.56 ug [13] [%]",IC50 [14] [µM],"viability at 48 h, 0.39 ug [15] [%]",growth at 10 µM [16] [%],fold change (FC) [17],growth at 10 µM [18] [%],further results
CC(=O)N1C(=S)NC(C)=C(C(=O)OCc2ccccc2)C1c1ccc2c(c1)OCO2 (racemic),18.79,96.8,27.99,41.4,61.3,99.3,50,75.7,96.4,52.2,69.3,3.86,76.2,101,7.9,41.4,growth at 10 µM [7]: 104%; growth at 10 µM [10]: 78.9%
CC1=C(C(=O)OCc2ccccc2)C(c2ccc3c(c2)OCO3)n2c(nc3ccccc32)N1 (racemic),12.43,31 to 43.1,16.75,36,58.7,54 to 73.8,47.2,8 to 26.3,8 to 20.4,7 to 14.4,67.2,4.36,77.6,47 to 55,6.83,18.8 to 25,viability at 100 µM [19]: 19%; viability at 0.001 µM [20]: 91%; GI50 ([21]; read-out: GI50): 0.98 µM; LC50 (concentration killing 50% of the initial cells) ([21]; read-out: LC50): > 100 µM; TGI ([21]; read-out: TGI): > 100 µM; GI50 ([21]; read-out: pGI50 (converted)): 0.977 µM; LC50 (concentration killing 50% of the initial cells) ([21]; read-out: pLC50 (converted)): > 100 µM; TGI ([21]; read-out: pTGI): > 100 µM
